Compound activity (PubChem BioAssay)
RBBP9 inh: human RBBP9 hydrolase inhibition; recombinant RBBP9, FP-Rh probe fluorescence polarization; O75884; 220,000 tested, 0.2% active; AID 1515; inhibition, % at 7.94 µM;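 active means inhibition above the campaign mean of all tested compounds plus 3 SD, cut at about 14% in these data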;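 further: plate controls were DMSO wells with RBBP9 for no effect and wells lacking RBBP9 protein for full effect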
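Assay system: recombinant human RBBP9; Reagent: Serine-hydrolase probe FP-Rh, 375 nM pre-mixing; Doses: 7.94 µM single dose, 0.794% DMSO; Incubation: 30 min then 45 min, 25 °C; Detection: fluorescence polarization (mP), excitation 525 nm, emission 598 nm; Evaluation: percent inhibition from mP, scaled between DMSO and no-protein wells.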
KCC2 mod: modulators of human KCC2 chloride dependent transport; B-score of Tl+ flux slope (higher = more flux/activation; lower = inhibition) at 10 µM; KCC2 cells, thallium flux FluoZin-2 fluorescence; AID 1456; Q9H2X9; 190,000 tested, 2.2% active;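 active means thallium flux slope and its plate-corrected score both differing from the plate sample mean at a set confidence after two filtering rounds, in either direction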;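 further: slope of fluorescence scaled to starting intensity during 10 to 20 s after thallium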
p47phox inh: blocks human p47phox regulatory protein of NADPH oxidases; p47phox/p22phox peptide binding, fluorescence polarization, 2 h; P14598; 220,000 tested, 0.53% active; AID 1274; inhibition, % at 24.7 µM;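 active means inhibition above about 30%, limit read from the data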;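 further: 0% = p47phox with labelled peptide and 100% = labelled peptide alone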
ROMK mod: human ROMK K+ channel modulation, primary screen. Tet-inducible ROMK, thallium flux fluorescence; actives lie on both sides. P48048. 130,000 tested, 2% active. B-score at 10 µM;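 active means signal ratio slope over the read window, or its plate-corrected B-score, at least 3 SD from the plate mean, either direction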;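 further: B-score of the F/F0 ratio slope over 7 to 12 s after thallium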
Target sequence (P48048 whole entry, looked up): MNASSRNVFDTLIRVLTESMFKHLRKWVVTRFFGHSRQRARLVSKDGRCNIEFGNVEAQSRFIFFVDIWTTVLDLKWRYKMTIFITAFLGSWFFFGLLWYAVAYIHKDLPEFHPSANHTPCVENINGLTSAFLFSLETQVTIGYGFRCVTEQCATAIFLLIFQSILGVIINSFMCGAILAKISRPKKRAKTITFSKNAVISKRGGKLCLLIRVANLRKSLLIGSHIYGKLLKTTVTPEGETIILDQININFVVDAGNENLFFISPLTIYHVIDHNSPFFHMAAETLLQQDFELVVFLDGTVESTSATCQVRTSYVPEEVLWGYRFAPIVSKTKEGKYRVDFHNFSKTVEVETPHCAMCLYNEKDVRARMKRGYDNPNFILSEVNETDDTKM
14-3-3 Bad PPI: disrupts binding of bovine 14-3-3 zeta to phospho-Bad peptide; P63103; TR-FRET 14-3-3zeta/Dy647-pBad peptide displacement, 1 h; inhibition, % at 21.7 µM; 220,000 tested, 0.71% active; AID 781;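 active means inhibition above about 70%, limit read from the data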;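 further: 0% = full 14-3-3 plus peptide FRET controls and 100% = background without 14-3-3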
WT yeast gro inh: growth inhibition of WT yeast, mitochondrial fusion screen; mitochondrial fusion phenotypic screen, WT strain; inhibition, % at 10 µM; 190,000 tested, 2.1% active; AID 1362; in the data active means inhibition above about 58%; tested in S. cerevisiae
* marks the source's active call; other numbers are inactive results; x = no result given. Compounds with a hit are over-represented: about 5.8% of the library has one in this group of screens.

SMILES | RBBP9 inh | KCC2 mod | p47phox inh | ROMK mod | 14-3-3 Bad PPI | WT yeast gro inh
COc1ccc(/C=C/C(=O)NC(=S)NNC(=O)c2ccco2)cc1 | -11 | 11* | 4 | 0.8 | -6 | -9
COc1ccccc1NC(=O)Nc1ccccc1N1CCOCC1 | 8 | 0.00095 | -7 | -1.4 | -2 | x
Oc1ccc(-c2nc3ncccn3c2Nc2ccc3c(c2)OCO3)cc1 | -2 | -0.59 | -2 | -0.25 | -6 | 6
O=C(O)C1CCCCC1C(=O)NCc1ccccn1 (centres undefined) | 1 | 0.65 | 5 | 0.17 | -3 | 3
O=C(CSc1nc2ccccc2n1CCc1ccccc1)c1ccc(O)c(O)c1 | -22 | 7.8* | -8 | 1.4 | 94* | 19
CCCNC(=O)c1ccccc1NC(=O)CN(c1ccccc1)S(=O)(=O)N(C)C | -7 | x | 9 | 0.48 | 8 | 10
CCCc1n(CC)c2ccccc2[n+]1CC(O)COC1CCCCC1 (centres undefined) | -11 | 0.19 | -10 | 0.029 | 15 | 3
CSc1nc(N2CCN(c3ccccc3Cl)CC2)c2ccccc2n1 | -5 | -0.25 | -9 | 0.5 | 13 | 63*
O=C(CNC(=O)/C(=C\c1ccccc1)NC(=O)c1ccc(Br)cc1)OCc1ccccc1 | -8 | -5.6* | -13 | x | -10 | 11
O=C(C1=C[C@H](C2CCCCC2)C[C@H](OCc2ccc(CO)cc2)O1)N1CCN(Cc2ccccc2)CC1 | -1 | 0.069 | -8 | x | 18 | 72*
COc1ccc(NC(=S)N2CCN(C(c3ccccc3)c3ccccc3)CC2)c(OC)c1 | -11 | -0.31 | -2 | 0.19 | -9 | 69*
CCOC(=O)c1cnc2ccc(C(=O)OC)cc2c1Nc1ccc2c(c1)OCCO2 | -6 | -0.47 | 4 | x | -1 | 32
COc1ccccc1NC(=O)c1cccc(NC(=O)c2ccco2)c1 | -8 | -0.092 | -5 | x | 0 | 74*
O=C(CC(=O)c1cc(Cl)ccc1O)c1ccccc1 | -7 | 10* | -11 | x | -12 | 62
Cc1cc(C)nc(NC(=O)/C=C/c2ccc(Cl)cc2Cl)c1 | -10 | 0.18 | -11 | 0.27 | 4 | 74*
CCN=C1S/C(=C\c2ccc(Sc3ccc(Cl)cc3)o2)C(=O)N1CC | -9 | -0.083 | -18 | x | -1 | 11
Nc1cc(=O)[nH]c(SCC(=O)Nc2cccc(Cl)c2Cl)n1 | 4 | -0.8 | 5 | -0.0027 | -5 | -10
O=C(Nc1cccc(F)c1)c1cc(S(=O)(=O)NCCC2=CCCCC2)ccc1F | -4 | 1.2 | -7 | x | 4 | 60*
c1ccc(Cn2c3ccccc3c3nnc(SCCN4CCCCC4)nc32)cc1 | -2 | 0.62 | 1 | x | -3 | x
Cc1cc(C)c(NC(=S)NCCCSC2CCCCC2)c(C)c1 | -9 | 1 | 0 | -1.6 | 5 | 75*
COc1ccc(-n2cc(CNC3CCN(C)CC3)c(-c3cccc(F)c3)n2)cc1 | -4 | 1.8 | 0 | -1.9 | -2 | 59*
CC1CCc2sc(NC(=O)C3CC(Cl)=CCC3C(=O)O)c(C#N)c2C1 (centres undefined) | -8 | x | 1 | 0.74 | 5 | 19
CC(=O)Nc1ccc(C(=O)CSc2nnnn2C2CCCC2)cc1 | -1 | 0.16 | 0 | -0.27 | 8 | -6
CN(Cc1ccccc1)CC(O)COc1ccc(CNCCc2cccnc2)cc1 (centres undefined) | -1 | -0.85 | -10 | 0.47 | -5 | 6
Cc1occc1C(=O)NNC(=O)Nc1ccc([N+](=O)[O-])cc1 | 2 | -0.92 | -2 | 0.053 | -11 | 3
SMILES | RBBP9 inh | KCC2 mod | p47phox inh | ROMK mod | 14-3-3 Bad PPI | WT yeast gro inh
COc1ccc(Cc2noc(CN(C)CC3(N4CCOCC4)CCCCC3)n2)cc1OC | -5 | -1.1 | -9 | 0.19 | -2 | 11
COc1ccc(NC(=S)NC2CCCCCC2)c(OC)c1 | 0 | -0.31 | -12 | x | 14 | 64*
CCC(C)(C)n1nnnc1C(c1cccs1)N1CCCCC1 (centres undefined) | 2 | -0.11 | -4 | 0.34 | -12 | 8
O=C(O)c1cc(-c2ccccc2)on1 | -15 | 0.092 | -9 | x | 9 | -4
O=C(NCc1ccco1)c1cc(-c2ccccc2)on1 | 2 | x | 3 | 0.31 | 6 | 60*
CCOc1ccc(NC(=O)CN2CCC(n3cnc4cc(F)ccc43)CC2)cc1 | -3 | -0.053 | 1 | -0.16 | -9 | 13
CCCOc1ccc(/C(O)=C2\C(=O)C(=O)N(CCCOC)C23C(=O)N(C)c2ccccc23)cc1 (centres undefined) | -5 | 0.48 | 1 | x | 70* | -6
